Values belong to the compound of their own block, whether it stands above or below them.
Key:
Cavia porcellus [1] = organism: Cavia porcellus; test: Dissociation constant on guinea pig tracheal spirals utilizing LTE4 as agonist; conditions: Trachea
Cavia porcellus [2] = organism: Cavia porcellus; test: Inhibition of LTE4 (8 nM) induced contraction of guinea pig tracheal spirals at a concentration of 0.1 uM; assay type: functional, Trachea
How it was run: (§1)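 Paired tracheal spirals at 37 °C in Krebs gassed with 95% O2/5% CO2 under 2 g tension, given repeated LTE4 challenges of 10 min. Compound or vehicle added 10 min before a third challenge. % inhibition = (2nd − 3rd response)/2nd × 100, corrected by subtracting the vehicle value. Paired t test, n ≥ 4.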

[3] = Negative logarithm of the molar dissociation constant; assay type: ADME
How it was run: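 Paired guinea pig tracheal spirals at 37 °C in Krebs gassed with 95% O2/5% CO2, 2 g resting tension. Responses expressed relative to 30 uM carbachol. Antagonist or vehicle preincubated 30 min, then cumulative LTE4 concentration-response curves, one per tissue. EC50 by linear regression; KB = [antagonist]/(dose ratio − 1), per Furchgott.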

Cavia porcellus [4] = organism: Cavia porcellus; test: Compound was evaluated for the displacement of [3H]LTD4 on guinea pig lung parenchymal membranes; design: species or system Lung parenchyma
How it was run: (§2)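 Membranes from perfused lungs of male Hartley guinea pigs (300-400 g) in PIPES pH 7.5 with 10 mM CaCl2, 10 mM MgCl2, 2 mM cysteine and 2 mM glycine. 1 nM 3H-LTD4 at 22 °C for 30 min; nonspecific binding with 2 uM LTD4. Filtration, then scintillation counting. IC50 by nonlinear least squares, Ki by Cheng-Prusoff; mean of two experiments in duplicate.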

Cavia porcellus [5] = organism: Cavia porcellus; test: Inhibition of LTE4 (8 nM) induced contraction of guinea pig tracheal spirals at a concentration of 3.3 uM; assay type: functional, Trachea
How it was run: as §1

Cavia porcellus [6] = organism: Cavia porcellus; test: Inhibition of LTE4 (8 nM) induced contraction of guinea pig tracheal spirals at a concentration of 10 nM; assay type: functional, Trachea
How it was run: as §1

Cavia porcellus [7] = test: Protection of conscious guinea pig lung function was determined by comparison of time required for the challenged animals to exhibit labored abdominal breathing after oral dose of 3 uM/kg; assay type: functional
How it was run: (§3)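 Conscious guinea pigs pretreated with indomethacin (10 mg/kg ip) and propranolol (5 mg/kg ip). Compound in PEG400 (<10% v/v)/PBS given orally 180 min before a challenge of up to 5 min with aerosolized 60 uM LTD4. Time to abdominal dyspnea scored blind. % protection is taken against vehicle controls; no end point by 300 s counts as 100%. Unpaired t test.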

Cavia porcellus [8] = organism: Cavia porcellus; test: Inhibition of LTE4 (8 nM) induced contraction of guinea pig tracheal spirals at a concentration of 100 nM; assay type: functional, Trachea
How it was run: as §1

Cavia porcellus [9] = test: Protection of conscious guinea pig lung function was determined by comparison of time required for the challenged animals to exhibit labored abdominal breathing after oral dose of 1 uM/kg; assay type: functional
How it was run: as §3

Cavia porcellus [10] = organism: Cavia porcellus; test: Inhibition of LTE4 (8 nM) induced contraction of guinea pig tracheal spirals at a concentration of 3.3 uM; NS=not statistically significant; assay type: functional; conditions: Trachea
How it was run: as §1

Cavia porcellus [11] = test: Protection of conscious guinea pig lung function was determined by comparison of time required for the challenged animals to exhibit labored abdominal breathing after oral dose of 10 uM/kg; assay type: functional
How it was run: as §3

Cavia porcellus [12] = organism: Cavia porcellus; test: Inhibition of LTE4 (8 nM) induced contraction of guinea pig tracheal spirals at a concentration of 1 uM; assay type: functional, Trachea
How it was run: as §1

Cavia porcellus [13] = organism: Cavia porcellus; test: Inhibition constant for the displacement of [3H]LTD4 on guinea pig lung parenchymal membranes; design: species or system Lung parenchyma
How it was run: as §2

Kb (Cavia porcellus [1]): 4.45 nM
Compound: COc1cc(C(=O)NS(=O)(=O)c2ccccc2C)ccc1Cn1cc(CCC(=O)N2CCC(C)(C)CC2)c2ccc(C(=O)NCC3CCCC3)cc21

Ki (Cavia porcellus [4]): 0.3 nM
Kb (Cavia porcellus [1]): 0.245 nM
Compound: COc1cc(C(=O)NS(=O)(=O)c2ccccc2C)ccc1Cc1cn(C)c2ccc(NC(=O)CC3CCCC3)cc12

Kb (Cavia porcellus [1]): 0.106 nM
Compound: COc1cc(C(=O)NS(=O)(=O)c2ccccc2C)ccc1Cn1ccc2ccc(NC(=O)CC3CCCC3)cc21
Protection (Cavia porcellus [9]): 40%

pKB [3]: 9.69
Compound: COc1cc(C(=O)NS(=O)(=O)c2ccccc2)ccc1Cc1cn(C)c2ccc(NC(=O)OC3CCCC3)cc12

Ki (Cavia porcellus [4]): 2.32 nM
Kb (Cavia porcellus [1]): 0.65 nM
Compound: COc1cc(C(=O)NS(=O)(=O)c2ccccc2C)ccc1Cn1cc(CC(C)C(=O)N(C)C)c2ccc(C(=O)NCC3CCCC3)cc21 (configuration not stated)
Protection (Cavia porcellus [11]): 37%

Ki (Cavia porcellus [4]): 9.89 nM
Compound: COc1cc(C(=O)NS(=O)(=O)c2ccccc2C)ccc1Cn1cc(C)c2ccc(C(=O)NCC3CCCC3)cc21

Ki (Cavia porcellus [4]): 1.87 nM
Compound: COc1cc(C(=O)NS(=O)(=O)c2ccccc2C)ccc1Cc1nn(C)c2ccc(C(=O)NCC3CCCC3)cc12

Kb (Cavia porcellus [1]): 0.0197 nM
Compound: CNC(=O)CCc1cn(Cc2ccc(C(=O)NS(=O)(=O)c3ccccc3)cc2OC)c2cc(NC(=O)CC3CCCC3)ccc12
Protection (Cavia porcellus [11]): 74%

pKB [3]: 7.84
Compound: COc1cc(C(=O)NS(=O)(=O)c2ccccc2)ccc1Cc1cn(C2CCCC2)c2ccc(NC(=O)OC3CCCC3)cc12

Second part, the compound before the results:

Compound: COc1cc(C(=O)O)ccc1Cn1cc(C(C)=O)c2ccc(NC(=O)OC3CCCC3)cc21
Inhibition (Cavia porcellus [2]): 83%

Compound: COc1cc(C(=O)O)ccc1Cc1cn(C2CCCC2)c2ccc(NC(=O)OC3CCCC3)cc12
pKB [3]: 7.67

Compound: CCN(CC)C(=O)CCc1cn(Cc2ccc(C(=O)NS(=O)(=O)c3ccccc3C)cc2OC)c2cc(C(=O)NCC3CCCC3)ccc12
Ki (Cavia porcellus [4]): 0.54 nM

Compound: CCCCOC(=O)Nc1ccc2cc(C)n(Cc3ccc(C(=O)O)cc3OC)c2c1
Inhibition (Cavia porcellus [5]): 41%

Compound: COc1cc(C(=O)NS(=O)(=O)c2ccccc2)ccc1Cn1cc(CCC(N)=O)c2ccc(OCCC3CCCC3)cc21
Inhibition (Cavia porcellus [6]): 29%
Kb (Cavia porcellus [1]): 10.3 nM

Compound: COc1cc(C(=O)O)ccc1Cn1ccc2ccc(NC(=O)CC3CCCC3)cc21
Inhibition (Cavia porcellus [2]): 34%
Kb (Cavia porcellus [1]): 20.7 nM

Compound: COc1cc(C(=O)NS(=O)(=O)c2ccccc2C)ccc1Cn1cc(CCC(=O)N2CCCC2)c2ccc(C(=O)NCC3CCCC3)cc21
Protection (Cavia porcellus [7]): 49%

Compound: CCCn1cc(Cc2ccc(C(=O)O)cc2OC)c2cc(NC(=O)OC3CCCC3)ccc21
pKB [3]: 7.72

Compound: COc1cc(C(=O)NS(=O)(=O)c2ccccc2)ccc1Cn1ccc2ccc(NC(=O)OC3CCCC3)cc21
Kb (Cavia porcellus [1]): 0.29 nM

Compound: COc1cc(C(=O)NS(=O)(=O)c2ccccc2)ccc1Cn1c2c(c3ccc(NC(=O)CC4CCCC4)cc31)CCCC2
Kb (Cavia porcellus [1]): 7.73 nM

Compound: COc1cc(C(=O)NS(=O)(=O)c2ccccc2C)ccc1Cn1ccc2ccc(OCCC3CCCC3)cc21
Inhibition (Cavia porcellus [8]): 21%

Compound: COc1cc(C(=O)O)ccc1Cn1ccc2ccc(NC(=O)OC3CCCC3)cc21
Inhibition (Cavia porcellus [2]): 61%
Kb (Cavia porcellus [1]): 15.7 nM

Compound: COc1cc(C(=O)O)ccc1Cn1cc(Cl)c2ccc(NC(=O)OC3CCCC3)cc21
Inhibition (Cavia porcellus [2]): 41%

Compound: COc1cc(C(=O)O)ccc1Cn1ccc2ccc(C(=O)NCC3CCCC3)cc21
Inhibition (Cavia porcellus [5]): 45%

Compound: CCCCOC(=O)Nc1ccc2c(Br)c(Br)n(Cc3ccc(C(=O)O)cc3OC)c2c1
NS (Cavia porcellus [10]): not statistically significant

Compound: CCCC(=O)c1cn(Cc2ccc(C(=O)NS(=O)(=O)c3ccccc3)cc2OC)c2cc(NC(=O)CC3CCCC3)ccc12
Kb (Cavia porcellus [1]): 0.496 nM

Compound: COc1cc(C(=O)NS(=O)(=O)c2ccccc2C)ccc1Cn1cc(CCC(=O)N2CCOCC2)c2ccc(C(=O)NCC3CCCC3)cc21
Protection (Cavia porcellus [11]): 53%
Kb (Cavia porcellus [1]): 0.289 nM

Compound: COc1cc(C(=O)O)ccc1Cc1cn(C)c2ccc(C(=O)NCC3CCCC3)cc12
Inhibition (Cavia porcellus [12]): 33%
Ki (Cavia porcellus [13]): 422 nM
